Assay results from different studies.
Protocols differ between the studies behind these lines.
Organism: Staphylococcus aureus
Observed: microbial growth

| SMILES | method | strain | time | notes | MIC |
| --- | --- | --- | --- | --- | --- |
| CCN1CCC(CCNCc2cc3cc(OC)c(OC)c(OC)c3nc2SCc2ccccc2)CC1 | broth dilution |  |  |  | 128 µg/mL |
| CCCCCCC#Cc1cncc(-c2nnc(SCc3cc([N+](=O)[O-])cc([N+](=O)[O-])c3)n2CCCN)c1 | broth dilution | MRSA |  |  | 8 to 16 µg/mL |
| C=C[C@]1(C)C[C@@H](OC(=O)CS[C@@H]2C[C@H]3CC[C@@H](C2)N3C)[C@]2(C)[C@H](C)CC[C@]3(CCC(=O)[C@H]32)[C@@H](C)[C@@H]1O | agar dilution | ATCC29213 |  |  | 0.0625 µg/mL |
| Cc1ccc2[nH]nc(-c3nnc(Nc4ccc(Cl)c(Br)c4)s3)c2c1 |  | ATCC29213 |  |  | 204 µg/mL |
| CC1(C)S[C@@H]2[C@H](NC(=O)[C@H](N)c3ccc(O)cc3)C(=O)N2[C@H]1C(=O)O | broth dilution | ATCCBAA44 BAA44 |  |  | 64 µg/mL |
| COc1c(N2C[C@@H]3CCCN[C@@H]3C2)c(F)cc2c(=O)c(C(=O)O)cn(C3CC3)c12 | agar dilution | ATCC29213 |  |  | 0.5 µg/mL |
| CN[C@H](CC(C)C)C(=O)N[C@H]1C(=O)N[C@@H](CC(N)=O)C(=O)N[C@H]2C(=O)N[C@H]3C(=O)N[C@H](C(=O)N[C@H](C(=O)O)c4cc(O)cc(O)c4-c4cc3ccc4O)[C@H](O)c3ccc(c(Cl)c3)Oc3cc2cc(c3O[C@@H]2O[C@H](CO)[C@@H](O)[C@H](O)[C@H]2O[C@H]2C[C@](C)(N)[C@H](O)[C@H](C)O2)Oc2ccc(cc2Cl)[C@H]1O | broth dilution | ATCC29213 |  |  | 1 µg/mL |
| CC(=O)C1=NN(c2ccc([N+](=O)[O-])cc2)C(=C(C#N)C(=O)c2ccc(Nc3cnccn3)cc2)S1 | broth dilution | ATCC25923 |  |  | 6.25 µg/mL |
| CC1(C)S[C@@H]2[C@H](NC(=O)[C@H](N)c3ccccc3)C(=O)N2[C@H]1C(=O)O | broth dilution | MRSA |  |  | 345 µM |
| CN1CCN(CCNCc2cc3ccccc3nc2SCc2ccccc2)CC1 | broth dilution |  |  |  | 64 µg/mL |
| [H]/N=C(\N/C(=N/[H])NCCCCCCNC(=N)NC(=N)Nc1ccc(Cl)cc1)Nc1ccc(Cl)cc1 |  | ATCC33591 MRSA |  | drug-resistant strain | 1 µM |
| COc1ccc(N2N=C(C(C)=O)SC2=C(C#N)C(=O)c2ccc(Nc3cnccn3)cc2)cc1 | broth dilution | ATCC25923 |  |  | 6.25 µg/mL |
| Cc1ccc2[nH]nc(-c3nnc(Nc4ccc(Cl)c(Cl)c4)s3)c2c1 |  | ATCC29213 |  |  | 97.5 µg/mL |
| CN(C)[C@@H]1C(O)=C(C(N)=O)C(=O)[C@@]2(O)C(O)=C3C(=O)c4c(O)cccc4[C@@](C)(O)[C@H]3C[C@@H]12 | broth dilution | ATCC25923 | 16 h |  | 3.1 µM |
| CC[C@H]1OC(=O)[C@H](C)[C@@H](O[C@H]2C[C@@](C)(OC)[C@@H](O)[C@H](C)O2)[C@H](C)[C@@H](O[C@@H]2O[C@H](C)C[C@H](N(C)C)[C@H]2O)[C@](C)(O)C[C@@H](C)/C(=N\OCOCCOC)[C@H](C)[C@@H](O)[C@]1(C)O | agar dilution | ATCC43300 |  |  | 16 µg/mL |
| c1ccc(CSc2nc3ccc(-c4ccccc4)cc3cc2CNCc2ccc(CN3CCCC3)cc2)cc1 | broth dilution |  |  |  | > 128 µg/mL |
| CCCCCCCCN=c1ccn(CCCCCCCCCCn2ccc(=NCCCCCCCC)cc2)cc1 |  | ATCC33591 MRSA |  | drug-resistant strain | 1 µM |
| C[C@H]1COc2c(N3CCN(C)CC3)c(F)cc3c(=O)c(C(=O)O)cn1c23 |  | ATCC29213 MSSA |  | drug-resistant strain | 0.12 µg/mL |
| CCCCCCC#Cc1cncc(-c2nnc(SCc3cc(C(F)(F)F)cc(C(F)(F)F)c3)n2CCCN)c1 | broth dilution | ATCC29213 |  |  | 4 µg/mL |

| SMILES | method | strain | time | notes | MIC |
| --- | --- | --- | --- | --- | --- |
| CC[C@H]1OC(=O)[C@H](C)[C@@H](O[C@H]2C[C@@](C)(OC)[C@@H](O)[C@H](C)O2)[C@H](C)[C@@H](O[C@@H]2O[C@H](C)C[C@H](N(C)C)[C@H]2O)[C@](C)(O)C[C@@H](C)CN(C)[C@H](C)[C@@H](O)[C@]1(C)O | broth dilution | USA300 |  |  | > 64 µg/mL |
| CN[C@H](CC(C)C)C(=O)N[C@H]1C(=O)N[C@@H](CC(N)=O)C(=O)N[C@H]2C(=O)N[C@H]3C(=O)N[C@H](C(=O)N[C@H](C(=O)O)c4cc(O)cc(O)c4-c4cc3ccc4O)[C@H](O)c3ccc(c(Cl)c3)Oc3cc2cc(c3O[C@@H]2O[C@H](CO)[C@@H](O)[C@H](O)[C@H]2O[C@H]2C[C@](C)(N)[C@H](O)[C@H](C)O2)Oc2ccc(cc2Cl)[C@H]1O | agar dilution | ATCC43300 |  |  | 2 µg/mL |
| N[C@@H](Cc1c[nH]c2ccc(Cl)cc12)C(=O)O |  | NEWMAN | 18 h |  | 200 µM |
| CCCCCCCCCCCC[N+](C)(C)Cc1ccccc1 |  | MRSA USA300 |  | drug-resistant strain | 8 µM |
| CC1(C)S[C@@H]2[C@H](NC(=O)[C@H](N)c3ccccc3)C(=O)N2[C@H]1C(=O)O | agar dilution | ATCC29213 |  |  | 16 µg/mL |
| Cc1ccc2[nH]nc(-c3nnc(Nc4ccc([N+](=O)[O-])cc4)s3)c2c1 |  | ATCC29213 |  |  | 37.4 µg/mL |
| [H]/N=C(/N)N[C@H]1[C@H](O)[C@@H](O)[C@H](O[C@@H]2O[C@@H](C)[C@](O)(C=O)[C@H]2O[C@@H]2O[C@@H](CO)[C@H](O)[C@@H](O)[C@@H]2NC)[C@@H](N/C(N)=N\[H])[C@@H]1O | broth dilution | ATCC6538 |  |  | 15 µg/mL |
| CCCCCCC#Cc1cncc(-c2nnc(SCc3ccc([N+](=O)[O-])o3)n2CCCN)c1 | broth dilution | MRSA |  |  | > 64 µg/mL |
| O=C(O)c1cn(C2CC2)c2cc(N3CCNCC3)c(F)cc2c1=O | broth dilution | ATCC33591 MRSA |  |  | 0.5 µg/mL |
| COc1cccc(OC)c1C(=O)N[C@@H]1C(=O)N2[C@@H]1SC(C)(C)[C@@H]2C(=O)O | broth dilution | USA300 |  |  | > 64 µg/mL |
| CCCCCCC#Cc1cncc(-c2nnc(SCc3cc([N+](=O)[O-])cc([N+](=O)[O-])c3)n2CCOC2OC(CN)C(O)C2O)c1 (centres unmarked) | broth dilution | MRSA |  |  | > 64 µg/mL |
| Cc1ccc2[nH]nc(-c3nnc(Nc4ccc(F)cc4Cl)s3)c2c1 |  | ATCC29213 |  |  | 29.7 µg/mL |
| CC(=O)NC[C@H]1CN(c2ccc(N3CCOCC3)c(F)c2)C(=O)O1 | agar dilution | ATCC25923 |  |  | 1 µg/mL |
| CC(=O)OCC1=C(C(=O)O)N2C(=O)[C@@H](NC(=O)Cc3cccs3)[C@H]2SC1 | broth dilution | ATCC25923 |  |  | 6.25 µg/mL |
| CCCCCCC#Cc1cncc(-c2nnc(SCc3cc([N+](=O)[O-])cc([N+](=O)[O-])c3)n2C2CCNCC2)c1 | broth dilution | ATCC29213 |  |  | 8 µg/mL |
| Brc1ccc2nc(SCc3ccccc3)c(CNCCC3CCN(C4CCCC4)CC3)cc2c1 | broth dilution |  |  |  | 32 µg/mL |
| Cc1cc(O)cc(Nc2nnc(-c3n[nH]c4ccc(C)cc34)s2)c1 |  | ATCC29213 |  |  | 87.6 µg/mL |
| CC(=O)NC[C@H]1CN(c2ccc(N3CCOCC3)c(F)c2)C(=O)O1 | broth dilution | ATCCBAA44 BAA44 |  |  | 0.5 µg/mL |
| c1ccc(CSc2nc3ccccc3cc2CNCc2ccc(CN3CCCC3)cc2)cc1 | broth dilution |  |  |  | 64 µg/mL |
